RGS4 pot – RGS4 potentiators or activators, primary screen, cell-based, HEK293 M3R inducible RGS4, calcium flux; AID 463111, 2010; B-score at 10 µM; 310,000 compounds, 0.92% hits; carbachol calcium flux Fluo4; active compounds read low;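 active = B-score of the integrated calcium signal more than 4 SD below the library mean, with starting fluorescence not abnormally high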;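 note: negative B-score means reduced calcium response which marks RGS4 activation or potentiation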
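Detection: kinetic calcium fluorescence imaging with Fluo4-AM dye, 2 µM / Material: HEK293 cells with stable M3R and inducible RGS4 / Schedule: recording 10 s baseline at 1 Hz, 100 s post-agonist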
MrgX1 PAM – positive allosteric modulators of MrgX1, primary screen, HEK293 cells, Fluo-4 calcium flux | FDSS; active compounds read high | 310,000 compounds, 0.63% hits | B-score at 10 µM | AID 588675, 2011 | Mas-related G-protein coupled receptor member X1 (Homo sapiens), Q96LB2;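 active = plate-corrected calcium response at least 3 library SD above typical, normal starting fluorescence, not activating the receptor alone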;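 note: compound read alongside a low EC10 to EC30 dose of BAM8-22 agonist; peak minus trough fluorescence over baseline measured at the second addition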
Target sequence (Q96LB2 whole entry, looked up): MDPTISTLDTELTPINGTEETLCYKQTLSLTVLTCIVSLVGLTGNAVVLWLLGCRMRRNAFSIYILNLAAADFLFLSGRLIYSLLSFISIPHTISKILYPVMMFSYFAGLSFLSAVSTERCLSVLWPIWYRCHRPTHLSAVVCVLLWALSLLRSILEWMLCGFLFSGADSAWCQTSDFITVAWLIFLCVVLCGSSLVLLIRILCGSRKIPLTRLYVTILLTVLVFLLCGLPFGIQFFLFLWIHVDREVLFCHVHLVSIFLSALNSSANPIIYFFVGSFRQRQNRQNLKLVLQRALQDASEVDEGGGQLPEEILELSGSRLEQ
MrgX1 antag – antagonists of human MrgX1 receptor, primary screen, HEK293 cells, Fluo-4 calcium flux. 310,000 compounds, 1.3% hits. B-score at 10 µM. BAM8-22 antagonism; active compounds read low. Mas-related G-protein coupled receptor member X1 (Homo sapiens), Q96LB2;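 active = calcium-response B-score plate-corrected more than 3 library SD below zero, starting fluorescence within 5 deviations, no agonist response on first addition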;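 note: peak minus trough fluorescence over baseline after final BAM8-22 challenge near maximal dose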
RGS4 block – RGS4 inhibitors, primary screen, cell-based, HEK293 M3R inducible RGS4, calcium flux | Regulator of G-protein signaling 4 (Homo sapiens), P49798 | AID 463165, 2010 | Fluo-4 calcium flux; active compounds read high; triggered by carbachol at its EC20 | 310,000 compounds, 0.45% hits | B-score at 10 µM;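 active = B-score, a plate-corrected calcium signal, over three deviations above library mean, with baseline fluorescence within five deviations of library mean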;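 note: RGS4 expression induced by doxycycline in cells with stable M3 receptor; B-score is computed from the integrated fluorescence ratio over baseline after carbachol; higher B-score means a larger calcium signal and so more RGS4 inhibition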
Target sequence (P49798 whole entry, looked up): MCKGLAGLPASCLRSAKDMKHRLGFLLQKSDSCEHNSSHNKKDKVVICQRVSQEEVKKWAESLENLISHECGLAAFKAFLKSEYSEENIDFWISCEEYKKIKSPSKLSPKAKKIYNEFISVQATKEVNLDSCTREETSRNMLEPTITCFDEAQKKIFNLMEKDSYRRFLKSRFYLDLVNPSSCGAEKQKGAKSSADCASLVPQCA
MrgX1 ag – agonists of human MrgX1 receptor, primary screen, HEK293 cells, Fluo-4 calcium flux; Mas-related G-protein coupled receptor member X1 (Homo sapiens), Q96LB2; Fluo-4 calcium fluorescence, agonist mode; active compounds read high; B-score at 10 µM; 310,000 compounds, 0.44% hits; AID 588627, 2011;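 active = calcium response B-score plate-corrected fluorescence ratio at least 3 library SD, with starting fluorescence B-score inside 5 SD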
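Material – MrgX1-expressing HEK293 cells · Input – 15,000 cells seeded per well · Dosing – compound as first of three additions · Times – overnight seeding, then 1 h dark dye loading · Measured by – kinetic Fluo-4 NW fluorescence of intracellular calcium · Read-out – B-scored fluorescence response ratio · Benchmarks – positive and negative control wells on each plate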
* marks the source's active call; other numbers are inactive results. Most compounds without a hit are left out; they make up all but 3.5% or so of the library.

Results for O=C(/C=C/c1cccc(Br)c1)c1ccc2c(c1)OCO2 ?
RGS4 pot: inactive; MrgX1 PAM: 8.3*; MrgX1 antag: inactive; RGS4 block: inactive; MrgX1 ag: inactive

What do the screens show for `CCCCn1c(=O)c2ccccc2n2c(=S)[nH]nc12`?
RGS4 pot: inactive; MrgX1 PAM: inactive; MrgX1 antag: -5.4*; RGS4 block: inactive; MrgX1 ag: inactive

What do the screens show for `CC(=O)c1cc(NC(=O)c2ccc(Cl)cc2)c(=O)oc1/C=C/N(C)C`?
RGS4 pot: inactive; MrgX1 PAM: inactive; MrgX1 antag: inactive; RGS4 block: inactive; MrgX1 ag: 38*

Results for COc1ccc(C(CC(=O)NCc2ccccc2)C(C)C)cc1 (configuration not stated) ?
RGS4 pot: inactive; MrgX1 PAM: inactive; MrgX1 antag: inactive; RGS4 block: inactive; MrgX1 ag: inactive

How did Cc1ccc(-c2cc(C(=O)N/N=C/c3c(C)nn(-c4ccccc4)c3C)n[nH]2)s1 do in these assays?
RGS4 pot: -7.7*; RGS4 block: inactive

Results for CC(=O)C1C(c2ccc([N+](=O)[O-])cc2)c2c(noc2C)CC1(C)O (configuration not stated) ?
RGS4 pot: -8.5*; MrgX1 PAM: inactive; MrgX1 antag: inactive; RGS4 block: inactive; MrgX1 ag: inactive

Results for Cc1nnc2ccc(-c3cccc(NS(=O)(=O)c4ccccc4[N+](=O)[O-])c3)nn12 ?
RGS4 pot: inactive; MrgX1 PAM: inactive; MrgX1 antag: inactive; RGS4 block: inactive; MrgX1 ag: 29*

What do the screens show for `CCc1cccc(NC(=O)CCc2nc(-c3cccs3)no2)c1`?
RGS4 pot: inactive; MrgX1 PAM: inactive; MrgX1 antag: inactive; RGS4 block: inactive; MrgX1 ag: inactive

How did O=[N+]([O-])c1ccc2oc(C(O)c3cccc(Cl)c3)cc2c1 (configuration not stated) do in these assays?
RGS4 pot: inactive; MrgX1 PAM: 8.5*; MrgX1 antag: inactive; RGS4 block: inactive; MrgX1 ag: inactive

What do the screens show for `CN=c1scc(-c2ccccc2F)n1/N=C/c1ccc[nH]1`?
RGS4 pot: inactive; MrgX1 PAM: 7*; MrgX1 antag: inactive; RGS4 block: inactive; MrgX1 ag: inactive

What do the screens show for `O=C(Nc1ccncc1)C1CCN(S(=O)(=O)c2c(Cl)cccc2Cl)CC1`?
RGS4 pot: inactive; MrgX1 PAM: inactive; MrgX1 antag: inactive; RGS4 block: inactive; MrgX1 ag: inactive

How did CCC(=O)N1CCc2cc(S(=O)(=O)NCCC(=O)N3CCN(c4ccccc4)CC3)ccc21 do in these assays?
RGS4 pot: inactive; MrgX1 PAM: inactive; MrgX1 antag: inactive; RGS4 block: inactive; MrgX1 ag: inactive

How did N#Cc1nc(COc2ccccc2)oc1N1CCCC1 do in these assays?
RGS4 pot: inactive; MrgX1 PAM: inactive; MrgX1 antag: inactive; RGS4 block: inactive; MrgX1 ag: inactive

How did Cc1ccc(N2CC(C(=O)Nc3ccc(S(=O)(=O)N4CCOCC4)cc3)CC2=O)cc1Cl (configuration not stated) do in these assays?
RGS4 pot: inactive; MrgX1 PAM: inactive; MrgX1 antag: inactive; RGS4 block: inactive; MrgX1 ag: inactive

What do the screens show for `CCCCCCCCCCOC(=O)Cn1c(COc2ccc(OC)cc2)[n+](C)c2ccccc21`?
RGS4 pot: -9.1*; MrgX1 PAM: inactive; MrgX1 antag: -9.1*; RGS4 block: inactive; MrgX1 ag: inactive

Results for O=C1N=C(N2CCc3ccccc3C2)S/C1=C\c1cccc(O)c1 ?
RGS4 pot: -8.3*; MrgX1 PAM: inactive; MrgX1 antag: inactive; RGS4 block: inactive; MrgX1 ag: inactive

What do the screens show for `CCCn1c(=O)c(C(=O)Nc2ccccc2)c(O)c2ccccc21`?
RGS4 pot: inactive; MrgX1 PAM: inactive; MrgX1 antag: inactive; RGS4 block: inactive; MrgX1 ag: inactive

What do the screens show for `Cc1ccc(C2(c3ccc(C)cc3)CC2C(=O)Nc2ccc([N+](=O)[O-])cc2O)cc1` (configuration not stated)?
RGS4 pot: inactive; MrgX1 PAM: inactive; MrgX1 antag: -4.5*; RGS4 block: inactive; MrgX1 ag: inactive

What do the screens show for `CC(C)CCN(C(=O)CCSc1ccc(F)cc1)c1c(N)n(Cc2ccccc2)c(=O)[nH]c1=O`?
RGS4 pot: inactive; MrgX1 PAM: inactive; MrgX1 antag: inactive; RGS4 block: inactive; MrgX1 ag: inactive

Results for COc1cccc(NC(=O)CN(C)C(=O)c2ccc3c(c2)S(=O)(=O)N=C2CCCCCN23)c1 ?
RGS4 pot: inactive; MrgX1 PAM: inactive; MrgX1 antag: inactive; RGS4 block: inactive; MrgX1 ag: inactive

What do the screens show for `CC(O)CNc1nc2ccccc2n1CC(=O)NCC(F)(F)F` (configuration not stated)?
RGS4 pot: inactive; MrgX1 PAM: inactive; MrgX1 antag: inactive; RGS4 block: inactive; MrgX1 ag: inactive

How did Cc1ccc([N+](=O)[O-])cc1N(CC(=O)NC1CCCC1)S(C)(=O)=O do in these assays?
RGS4 pot: inactive; MrgX1 PAM: 11*; MrgX1 antag: inactive; RGS4 block: inactive; MrgX1 ag: inactive

What do the screens show for `Cc1ccc(Oc2ncccc2/C=N/OCc2ccc(Cl)c(Cl)c2)cc1`?
RGS4 pot: inactive; MrgX1 PAM: 8.6*; MrgX1 antag: inactive; RGS4 block: inactive; MrgX1 ag: inactive

What do the screens show for `CCOc1ccc(C=O)cc1CN1CCCCC1`?
RGS4 pot: inactive; MrgX1 PAM: inactive; MrgX1 antag: -5.8*; RGS4 block: inactive; MrgX1 ag: inactive

Results for Nc1nc2ccc([N+](=O)[O-])cc2[nH]1 ?
RGS4 pot: inactive; MrgX1 PAM: inactive; MrgX1 antag: inactive; RGS4 block: inactive; MrgX1 ag: inactive

How did CC(C)c1ccc(NC2CCCN(C(=O)CCc3cn[nH]c3)C2)cc1 (configuration not stated) do in these assays?
RGS4 pot: inactive; MrgX1 PAM: inactive; MrgX1 antag: inactive; RGS4 block: inactive; MrgX1 ag: inactive

How did COCCCNCCOc1ccc(C(C)(C)c2ccccc2)cc1 do in these assays?
RGS4 pot: -7.8*; MrgX1 PAM: inactive; MrgX1 antag: inactive; RGS4 block: inactive; MrgX1 ag: inactive

How did CCCn1c(-c2cccs2)nc2ccccc21 do in these assays?
RGS4 pot: inactive; MrgX1 PAM: inactive; MrgX1 antag: inactive; RGS4 block: inactive; MrgX1 ag: inactive

Results for CC12CCC(=O)N1C(C(=O)Nc1ccc(F)cc1)CS2 (configuration not stated) ?
RGS4 pot: inactive; MrgX1 PAM: inactive; MrgX1 antag: inactive; RGS4 block: inactive; MrgX1 ag: inactive
